Experimental data published in ChEMBL document CHEMBL3351579, “Structural optimization of a retrograde trafficking inhibitor that protects cells from infections by human polyoma- and papillomaviruses” (Bioorg Med Chem, 2014).
Active and inactive are the calls of the source. No cut-off for these calls is given here.

Legend:
[1] = test system: JC polyomavirus; assay: Antiviral activity against JC polyomavirus Mad1-SVEdelta infected in SVG-A cells assessed as viral infectivity level pre-incubated for 0.5 hrs with 25 uM compound before viral infection for 72 hrs by flow cytometry relative to DMSO control; type: functional
[2] = test system: Human papillomavirus type 16; assay: (§1) Inhibition of retrograde transport of HPV16 pseudovirus expressing HcRed reporter infected in SVG-A cells assessed as reduction in co-localization of viral capsid protein L1 and golgi protein TGN46 pre-incubated for 0.5 hrs with compound before viral infection for 1 hr followed by incubation with compound at 0.05 mM for 16 hrs by proximity ligation assay; type: functional, organism-based; conditions: Human papillomavirus 16
[3] = test system: JC polyomavirus; assay: Potency index, ratio of IC50 for Retro-2(cycl) to IC50 for test compound against JC polyomavirus Mad1-SVEdelta infected in SVG-A cells assessed as reduction in viral infectivity pre-incubated for 0.5 hrs with compound before viral infection for 72 hrs by flow cytometry; type: functional
[4] = test system: JC polyomavirus; assay: Antiviral activity against JC polyomavirus Mad1-SVEdelta infected in SVG-A cells assessed as reduction in viral infectivity pre-incubated for 0.5 hrs with compound before viral infection for 72 hrs by flow cytometry; type: functional, cell-based
Outline: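 JCPyV infection of SVG-A cells (1 × 10^5 per well, seeded overnight at 37°C) after 0.5 h pretreatment with compound from 1:2 serial dilutions of a 2500x DMSO stock, final DMSO 0.04%. Virus at MOI 0.25 with compound present for 72 h. Cells fixed in 4% PFA and permeabilized in 1% Triton X-100. Stained with Alexa Fluor-labeled anti-VP1 antibody, infected cells scored by flow cytometry. IC50 from three independent experiments.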

[5] = test system: Human papillomavirus type 16; assay: Antiviral activity against HPV16 pseudovirus expressing HcRed reporter infected in HeLa-M cells assessed as reduction in viral infectivity pre-incubated for 0.5 hrs with compound before viral infection for 72 hrs by flow cytometry; type: functional, organism-based; conditions: Human papillomavirus 16, HeLaM
Outline: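 HeLa M cells in DMEM with 10% FBS and 10 mM Hepes pH 7.5, pretreated with compound from 1:2 serial dilutions of a 2500x DMSO stock, final DMSO 0.04%. Challenged with HcRed-reporter HPV16 pseudovirus. Cells fixed in 4% PFA and HcRed-positive cells scored by flow cytometry. IC50 from three independent experiments.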

[6] = test system: JC polyomavirus; assay: as §1, with “JC polyomavirus Mad1-SVEdelta” for “HPV16 pseudovirus expressing HcRed reporter”, “VP1” for “L1”, “ER” for “golgi”, “PDI” for “TGN46”, “8” for “16”; type: functional, cell-based
Outline: (§2)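 SVG-A cells in MEM with 10% FBS were pretreated 0.5 h, then given JCPyV Mad1-SVEΔ at MOI 100 for 1 h at 37°C. After washing, compound (0.05 or 0.1 mM) or vehicle was re-added for 8 h at 37°C. Cells were fixed (4% PFA), permeabilised (0.5% Triton, 0.5 h) and blocked (5% donkey serum), then stained overnight at 4°C with rabbit anti-VP1 (1:1,000) plus mouse anti-PDI (1:100). Read-out: proximity ligation, confocal maximal z-projections.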

[7] = test system: Human papillomavirus type 16; assay: as §1, with “0.1” for “0.05”; type: functional, organism-based; conditions: Human papillomavirus 16
[8] = test system: JC polyomavirus; assay: as §1, with “JC polyomavirus Mad1-SVEdelta” for “HPV16 pseudovirus expressing HcRed reporter”, “VP1” for “L1”, “ER” for “golgi”, “PDI” for “TGN46”, “0.1” for “0.05”, “8” for “16”; type: functional, cell-based; outline: as §2

Row | Structure (SMILES) | Activity [1] | also measured
1 | Cc1csc(C2Nc3ccccc3C(=O)N2c2ccccc2)c1 (racemic) | 55.6% | 
2 | CCc1ccc(C2Nc3cc(Cl)ccc3C(=O)N2Cc2ccc(F)cc2)s1 (racemic) | 21.3% | 
3 | CCCCN1C(=O)c2ccccc2NC1c1ccc(CC)s1 (racemic) | 42.4% | 
4 | CCc1ccc(C2Nc3ccc(Cl)cc3C(=O)N2Cc2ccc(F)cc2)s1 (racemic) | 13.7% | 
5 | CCc1ccc(C2N(Cc3ccc(F)cc3)C(=O)c3ccccc3N2C)s1 (configuration not stated) | 60% | 
6 | CCc1ccc(C2NC(=O)c3ccccc3N2)s1 (racemic) | 41.4% | 
7 | CCc1ccc(C2Nc3ccccc3C(=O)N2[C@@H](C)c2ccccc2)s1 (mixture of isomers) | 32.4% | 
8 | CCc1ccc(C2Nc3ccccc3C(=O)N2c2ccccc2)s1 (racemic) | 47.8% | 
9 | CCc1ccc(C2Nc3ccccc3C(=O)N2Cc2ccc(OC)cc2OC)s1 (racemic) | 16.4% | 
10 | O=C1c2ccccc2NC(c2cccs2)N1c1ccccc1 (racemic) | 81.1% | 
11 | CCc1ccc(C2Nc3c(C)cccc3C(=O)N2Cc2ccc(F)cc2)s1 (racemic) | 44.5% | 
12 | CCc1ccc(C2Nc3cc(F)ccc3C(=O)N2Cc2ccc(F)cc2)s1 (racemic) | 8.82% | 
13 | CCc1ccc(C2Nc3ccc(F)cc3C(=O)N2Cc2ccc(F)cc2)s1 (racemic) | 4.45% | inhibition [2]: Active; Ratio IC50 [3]: 6.7; IC50 [4]: 8.1 µM; IC50 [5]: 24 µM; inhibition [6]: Active
14 | CCc1ccc(C2Nc3ccccc3C(=O)N2Cc2cccc(F)c2)s1 (racemic) | 14% | 
15 | O=C1c2ccccc2NC(c2cc3ccccc3s2)N1c1ccccc1 (racemic) | 95.3% | 
16 | CCc1ccc(C2Nc3ccccc3C(=O)N2CCc2ccccc2)s1 (racemic) | 50.4% | 
17 | CCc1ccc(C2Nc3ccccc3C(=O)N2Cc2ccc(OC)cc2)s1 (racemic) | 21.2% | 
18 | O=C1c2ccccc2NC(c2ccco2)N1c1ccccc1 (racemic) | 69.9% | 
19 | CCc1ccc(C2Nc3ccccc3C(=O)N2Cc2ccc([N+](=O)[O-])cc2)s1 (racemic) | 30.6% | 

Row | Structure (SMILES) | Activity [1] | also measured
20 | CCc1ccc(C2Nc3cc(C)ccc3C(=O)N2Cc2ccc(F)cc2)s1 (racemic) | 67.1% | 
21 | CCc1ccc(-c2nc3ccccc3c(=O)n2Cc2ccc(F)cc2)s1 | 63.3% | 
22 | Cc1ccsc1C1Nc2ccccc2C(=O)N1c1ccccc1 (racemic) | 76.4% | 
23 | CCc1ccc(C2Nc3ccccc3C(=O)N2C2CCCCC2)s1 (racemic) | 45.7% | 
24 | CCCCNc1ccc2c(c1)C(=O)N(Cc1ccc(F)cc1)C(c1ccc(CC)s1)N2 (configuration not stated) | 71% | 
25 | CCc1ccc(C2Nc3ccccc3C(=O)N2Cc2ccccc2)s1 (racemic) | 13.3% | 
26 | CCc1ccc(C2Nc3cccc(C)c3C(=O)N2Cc2ccc(F)cc2)s1 (racemic) | 10.2% | 
27 | CCc1ccc(C2Nc3ccccc3C(=O)N2Cc2ccc(F)cc2)s1 (racemic) | 7.62% | 
28 | CCc1ccc(C2Nc3ccccc3C(=O)N2C(C)C)s1 (racemic) | 69.9% | 
29 | CCc1ccc(C2Nc3ccccc3C(=O)N2Cc2cccc([N+](=O)[O-])c2)s1 (racemic) | 44.5% | 
30 | CCc1ccc(C2Nc3ccccc3C(=O)N2Cc2cccc(OC)c2)s1 (racemic) | 27.5% | 
31 | Cc1ccc(C2Nc3ccccc3C(=O)N2c2ccccc2)s1 (racemic) | 57.5% | inhibition [7]: Active; inhibition [8]: Active; IC50 [4]: 54 µM; IC50 [5]: 160 µM
32 | CCc1ccc(C2Nc3ccccc3C(=O)N2Cc2ccccc2OC)s1 (racemic) | 13.7% | 
33 | CCc1ccc(C2Nc3ccccc3C(=O)N2[C@H](C)c2ccccc2)s1 (mixture of isomers) | 52.7% | 
34 | Cc1ccc(C2Nc3ccccc3C(=O)N2c2ccccc2)o1 (racemic) | 64.4% | 
35 | O=C1c2ccccc2NC(c2ccc[nH]2)N1c1ccccc1 (racemic) | 92.4% | 
36 | CCc1ccc(C2Nc3ccc(C)cc3C(=O)N2Cc2ccc(F)cc2)s1 (racemic) | 8.34% | 
37 | CCCN1C(=O)c2ccccc2NC1c1ccc(CC)s1 (racemic) | 76.4% | 
38 | CCc1ccc(C2Nc3ccccc3C(=O)N2Cc2cccc3ccccc23)s1 (racemic) | 14.5% | 
